The values that follow come from article PMC6645225 (ACS Omega, 2018).

In data set [1] the target is T1, CYP1A2 (Homo sapiens, UniProt P05177).
T1 sequence (P05177 1-516): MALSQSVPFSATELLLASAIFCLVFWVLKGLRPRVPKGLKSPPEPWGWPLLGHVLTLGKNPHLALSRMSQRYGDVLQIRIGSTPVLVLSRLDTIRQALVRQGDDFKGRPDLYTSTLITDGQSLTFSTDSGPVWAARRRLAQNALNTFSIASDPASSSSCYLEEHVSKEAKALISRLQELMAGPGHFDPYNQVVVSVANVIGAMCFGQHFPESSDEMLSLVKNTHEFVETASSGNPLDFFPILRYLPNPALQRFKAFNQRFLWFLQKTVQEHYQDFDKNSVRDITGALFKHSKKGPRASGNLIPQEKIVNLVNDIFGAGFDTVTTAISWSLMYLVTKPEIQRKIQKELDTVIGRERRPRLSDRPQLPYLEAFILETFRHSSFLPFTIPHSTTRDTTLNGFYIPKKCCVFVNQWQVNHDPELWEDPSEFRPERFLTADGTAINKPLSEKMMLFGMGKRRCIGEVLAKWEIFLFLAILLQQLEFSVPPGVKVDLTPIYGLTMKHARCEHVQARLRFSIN
The data set is described as follows: CYP1A2 inhibition in Sacchrosomes. Type of data set: biochemical. The essentials: (§1)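 Kinetic microplate assay, 15 min reaction, using recombinant human P450s expressed in S. cerevisiae microsomes. Run in 100 mM potassium phosphate pH 7.4 with an NADPH-regenerating system (final: 0.04 units G6PDH, 1.3 mM NADP+, 3.3 mM glucose-6-phosphate, 3.3 mM MgCl2, 50 μM sodium citrate). Reaction started with substrate plus NADPH system. Test compound serially diluted from 20 μM final (CYP2E1: from 10 μM), 0.5% DMSO final. IC50 from Hill fit.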

The target in data set [2] is T2, CYP1B1 (Homo sapiens, UniProt Q16678).
T2 sequence (Q16678 1-543): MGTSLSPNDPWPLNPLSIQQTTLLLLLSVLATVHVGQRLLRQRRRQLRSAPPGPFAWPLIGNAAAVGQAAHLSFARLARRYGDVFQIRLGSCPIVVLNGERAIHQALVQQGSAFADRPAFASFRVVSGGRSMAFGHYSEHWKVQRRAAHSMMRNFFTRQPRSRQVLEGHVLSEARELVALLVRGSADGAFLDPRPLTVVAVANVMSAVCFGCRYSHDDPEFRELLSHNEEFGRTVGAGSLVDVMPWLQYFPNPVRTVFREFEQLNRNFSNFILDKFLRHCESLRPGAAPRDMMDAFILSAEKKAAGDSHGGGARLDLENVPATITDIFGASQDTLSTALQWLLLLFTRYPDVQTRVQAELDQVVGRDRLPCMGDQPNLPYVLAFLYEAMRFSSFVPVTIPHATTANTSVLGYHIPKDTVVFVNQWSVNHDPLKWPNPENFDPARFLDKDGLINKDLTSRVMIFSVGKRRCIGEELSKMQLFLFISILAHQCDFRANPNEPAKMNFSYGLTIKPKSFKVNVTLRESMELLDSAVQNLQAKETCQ
The data set is described as follows: CYP1B1 inhibition in Sacchrosomes. The format is biochemical. A digest of the protocol:
as §1

The target of data set [3] is T3, CYP1A1 (Homo sapiens, UniProt P04798).
T3 sequence (P04798 1-512): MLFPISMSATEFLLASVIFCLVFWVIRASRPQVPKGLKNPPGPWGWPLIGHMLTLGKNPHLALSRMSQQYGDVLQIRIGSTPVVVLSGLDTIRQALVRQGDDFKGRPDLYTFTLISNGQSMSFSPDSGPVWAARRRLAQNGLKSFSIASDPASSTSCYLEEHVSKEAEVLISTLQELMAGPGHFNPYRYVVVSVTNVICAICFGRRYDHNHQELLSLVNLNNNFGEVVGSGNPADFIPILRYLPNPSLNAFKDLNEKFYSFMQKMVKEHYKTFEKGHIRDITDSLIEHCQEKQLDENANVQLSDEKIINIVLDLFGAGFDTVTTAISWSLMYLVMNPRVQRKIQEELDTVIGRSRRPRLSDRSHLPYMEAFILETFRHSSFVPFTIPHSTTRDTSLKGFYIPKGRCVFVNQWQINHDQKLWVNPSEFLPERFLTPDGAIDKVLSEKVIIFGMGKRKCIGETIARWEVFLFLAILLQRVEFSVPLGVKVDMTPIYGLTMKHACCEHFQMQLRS
Briefly: CYP1A1 inhibition in yeast microsomes. Type of data set: biochemical. A digest of the protocol: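 Human CYP1A1 expressed in yeast microsomes (Sacchrosomes). […] IC50 from a four-parameter variable-slope sigmoidal (Hill) fit of uninhibited fraction against inhibitor concentration.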

Data set [4] concerns CYP1A1-overexpressing HEK293 cells. The data set is described as follows: Protection of CYP1A1-overexpressing HEK293 cells from B[a]P toxicity. To be noted: compound at 3× IC50 concentration. The format is cell-based, human. A digest of the protocol:
(§2)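 CYP1A1-expressing adherent HEK293 cells exposed to B[a]P at 0.05–100 μM, alone or with test compound. Viability read by MTT and checked by sulforhodamine B. EC50 (B[a]P concentration for 50% viability loss) taken from a dose–response curve of viability versus log B[a]P concentration, averaged over three independent experiments.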

The target in data set [5] is T3, CYP1A1. Briefly: CYP1A1 inhibition in live HEK293 cells overexpressing CYP1A1. The format is cell-based. To be noted: for inhibition at 10 µM: human, live HEK293 cells overexpressing CYP1A1, % inhibition of CYP1A1 at 10 μM (Mean ± SD) HEK293 cells, HEK293 cells overexpressing CYP1A1; for selectivity for CYP1A1 over CYP1B1: ratio of live cell IC50 values CYP1B1/CYP1A1.

Data set [6] has as its target T2, CYP1B1. The data set is described as follows: CYP1B1 inhibition in live human HEK293 cells. The format is cell-based. The essentials: (§3)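 Live recombinant HEK293 cells, each expressing a single human CYP isoform. IC50 from a four-parameter variable-slope sigmoidal (Hill) fit of uninhibited fraction against inhibitor concentration.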
Data set [7] has as its system CYP2A6, CYP2B6, CYP2C8, CYP2C9, CYP2C18, CYP2C19, CYP2D6, CYP2E1, CYP3A4. The data set is described as follows: CYP2 and CYP3 subfamily panel inhibition in Sacchrosomes. The format is biochemical. The conditions noted are these: human, pH 7.4. A digest of the protocol:
as §1

For the next data set, the target named is CYP2D6 (Homo sapiens, UniProt P10635). Briefly: CYP2D6 inhibition in live human HEK293 cells. The format is cell-based. A digest of the protocol: as §3
Another data set deals with CYP3A4 (Homo sapiens, UniProt P08684). The data set is described as follows: CYP3A4 inhibition in live human HEK293 cells. Type of data set: cell-based. A digest of the protocol: as §3
Data set [8] deals with T1, CYP1A2. The data set is described as follows: CYP1A2 inhibition in live human HEK293 cells. The format is cell-based. A digest of the protocol:
as §3

The next data set deals with A549 cells. Briefly: FACS cell cycle analysis of A549 lung cancer cells treated with B[a]P. The conditions noted are these: A549 (p53+); 4l at 3× IC50 before 15 μM B[a]P. Type of data set: cell-based, human. A digest of the protocol: (§4)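 CYP1A1 expression in the cells confirmed by western blot. Cells preincubated 20 h with test compound, exposed to 15 μM B[a]P for 3 h, then released into fresh medium for 57 h. Cells trypsinised, PBS-washed and fixed 1 h in 70% ethanol at −20 °C. Treated with RNase (0.5 mg/mL) and stained with propidium iodide (50 μg/mL) for 1 h at 4 °C in the dark. Single cells gated; about 10 000 events collected; % G0/G1, S and G2/M reported.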

The subject of a further data set is Calu-1 cells. The data set is described as follows: FACS cell cycle analysis of Calu-1 lung cancer cells treated with B[a]P. Type of data set: cell-based, human. The conditions noted are these: Calu-1 (p53-null); 4l at 3× IC50 before 15 μM B[a]P. A digest of the protocol:
as §4

A short description of data set [9]: Protection of CYP1A1-overexpressing HEK293 cells from B[a]P toxicity. The conditions noted are these: human, CYP1A1-overexpressing HEK293 cells. The format is cell-based, human. The essentials: as §2
Another data set deals with normal HEK293 cells. The data set is described as follows: B[a]P toxicity in normal HEK293 cells. The format is cell-based. To be noted: Homo sapiens, HEK293, read-out: EC50 of B[a]P in normal HEK293 cells. The essentials:
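Adherent HEK293 cells exposed to a concentration series of B[a]P; viability read by MTT assay. EC50 is the B[a]P concentration giving 50% loss of viability, taken from a dose–response curve of viability versus log B[a]P concentration.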

Entries after “also recorded” stand apart in the source; their conditions may differ.

Chain of CYP2D6 (P10635 whole entry): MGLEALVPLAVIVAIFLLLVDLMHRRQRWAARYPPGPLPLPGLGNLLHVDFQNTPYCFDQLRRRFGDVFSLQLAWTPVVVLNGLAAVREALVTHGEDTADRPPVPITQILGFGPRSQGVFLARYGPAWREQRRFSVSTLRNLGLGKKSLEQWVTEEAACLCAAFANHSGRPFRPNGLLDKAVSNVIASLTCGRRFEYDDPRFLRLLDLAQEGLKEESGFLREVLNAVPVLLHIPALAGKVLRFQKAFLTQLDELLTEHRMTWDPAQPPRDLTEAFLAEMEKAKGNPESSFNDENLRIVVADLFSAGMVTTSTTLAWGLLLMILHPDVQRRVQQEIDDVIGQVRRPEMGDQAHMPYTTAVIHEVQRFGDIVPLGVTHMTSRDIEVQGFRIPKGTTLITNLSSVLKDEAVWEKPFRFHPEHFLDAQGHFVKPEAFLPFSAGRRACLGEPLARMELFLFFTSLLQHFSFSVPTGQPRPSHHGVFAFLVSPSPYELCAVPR
Chain of CYP3A4 (P08684 whole entry): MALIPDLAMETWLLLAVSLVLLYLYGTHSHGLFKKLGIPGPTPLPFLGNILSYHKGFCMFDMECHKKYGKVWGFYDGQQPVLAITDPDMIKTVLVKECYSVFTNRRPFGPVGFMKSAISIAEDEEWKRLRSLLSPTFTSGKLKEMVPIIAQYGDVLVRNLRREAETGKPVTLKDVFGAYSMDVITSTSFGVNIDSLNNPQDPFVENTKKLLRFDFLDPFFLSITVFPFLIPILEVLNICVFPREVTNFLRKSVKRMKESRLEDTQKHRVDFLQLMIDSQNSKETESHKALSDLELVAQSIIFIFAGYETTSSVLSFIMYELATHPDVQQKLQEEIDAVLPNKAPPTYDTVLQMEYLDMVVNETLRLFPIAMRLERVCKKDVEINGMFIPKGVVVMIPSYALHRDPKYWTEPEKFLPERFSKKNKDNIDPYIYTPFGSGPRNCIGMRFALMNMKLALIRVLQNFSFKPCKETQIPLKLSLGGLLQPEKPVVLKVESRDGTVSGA

Take `COc1c(C(=O)C=Cc2cccnc2)c(O)c(OC)c2occc12` [3g, 1-(6-Hydroxy-4,7-dimethoxybenzofuran-5-yl)-3-(pyridin-3-yl)prop-2-en-1-one]: the IC50 was 170 ± 20 nM against CYP1A2 [1]; 660 ± 40 nM against CYP1B1 [2]; 340 ± 30 nM against CYP1A1 [3]; 470 nM at CYP1A1 [5]; 270 nM on CYP1B1 [6]. The inhibition at 10 µM on CYP1A1 [3] (human, % inhibition of CYP1A1 at 10 μM (Mean ± SD) Sacchrosomes, 10 μM, Sacchrosomes) was determined as 97%; against CYP1A1 [5] it was 99%. Besides, the “protection from CYP1A1-mediated B[a]P toxicity” value in data set [4] is “completely protected”. For the same molecule, the IC50 at 15 min in data set [7] is more than 20000 nM.
Regarding `COc1c(C(=O)C=Cc2ccsc2)c(O)c(OC)c2occc12` [3r, 1-(6-Hydroxy-4,7-dimethoxybenzofuran-5-yl)-3-(thiophen-3-yl)prop-2-en-1-one], the IC50 against CYP1A2 [1] was 4200 ± 800 nM; against CYP1B1 [2] it was 780 ± 40 nM; against CYP1A1 [3], 280 ± 30 nM. The IC50 at 15 min in data set [7] is more than 20000 nM.
Turning to `COc1c2c(c(OC)c3occc13)OC(c1ccccc1)CC2=O` (stereo not drawn) [4a, 4,9-Dimethoxy-7-phenyl-6,7-dihydro-5H-furo[3,2-g]chromen-5-one], the IC50 on CYP2D6 was more than 10000 nM; against CYP1A1 [5] it was 1840 ± 140 nM; on CYP3A4 it was more than 10000 nM; at CYP1B1 [6], 566 ± 80 nM; at CYP1A2 [8], more than 10000 nM. For the same molecule, at CYP1A1 [5], the inhibition at 10 µM was determined as 87%.
In the case of `COc1c2c(c(OC)c3occc13)OC(c1cccnc1)CC2=O` (stereo not drawn) [4e, 4,9-Dimethoxy-7-(pyridin-3-yl)-6,7-dihydro-5H-furo[3,2-g]chromen-5-one], the IC50 at CYP2D6 was more than 10000 nM; against CYP1A1 [5], 450 ± 60 nM; against CYP3A4 it was more than 10000 nM; against CYP1B1 [6] it was 4160 ± 250 nM; against CYP1A2 [8] it was more than 10000 nM. Further, the “selectivity for CYP1A1 over CYP1B1” value on CYP1A1 [5] is 9.2 fold.
As for `COc1c2c(c(OC)c3occc13)OC(c1ccc(F)c(Br)c1)CC2=O` (stereo not drawn) [4l, 7-(3-Bromo-4-fluorophenyl)-4,9-dimethoxy-6,7-dihydro-5H-furo[3,2-g]chromen-5-one], the IC50 at CYP2D6 is more than 10000 nM; against CYP1A1 [5], 140 ± 40 nM; at CYP3A4, more than 10000 nM; against CYP1B1 [6] it was 23800 ± 1200 nM; at CYP1A2 [8] it was more than 10000 nM. In addition, in data set [4], the “protection from CYP1A1-mediated B[a]P toxicity” value is “completely protected”. The “selectivity for CYP1A1 over CYP1B1” value on CYP1A1 [5] amounted to 170 fold. Further, the “effect on B[a]P-mediated S-phase block” value in the data set on A549 cells and with Calu-1 cells was “restored into the cell cycle; also recorded: preponderantly released from the block; also recorded: prevented manifestation of B[a]P-mediated S-phase block” in each case.
Consider `c1ccc2c(c1)cc1ccc3cccc4ccc2c1c34` [B[a]P, benzo[a]pyrene, reference compound], for which the concentration for a half-maximal effect (EC50) in [9] stood at 1400 nM; with normal HEK293 cells, 14000 nM.
